From publication PMC9371711 (Proceedings of the National Academy of Sciences of the …, 2022)
Values belong to the compound of their own block, whether it stands above or below them.

Assays:
TB77 cells [1] = test: TB77 proliferation, CCK8; assay type: cell-based, human; details: 1, 10, 30 μM, 1% serum, CCK8 9 d posttreatment; P = 0.0011
[2] = system: TB26, TB43, TB48, GBM59, GBM96 primary GBM cultures; test: Proliferation of AGTR2-expressing primary GBM cultures, CCK8; assay type: cell-based, human; details: GBM59, 1% serum, CCK8 9 d
Method in brief: (§1)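 Primary GBM explants in 1% serum were exposed to test compound at 1, 10 and 30 μM. Viability was read by CCK8 9 d posttreatment. Values are mean A450 normalised to untreated control ± SEM.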

GBM31 = test: Proliferation of GBM31; assay type: cell-based, human; details: 1, 10, 30 μM, 1% serum, CCK8 9 d
Method in brief: as §1

[3] = system: TB48, TB77, GBM96 spheroids; test: 3D spheroid growth, CCK8; assay type: cell-based, human; details: 10, 30, 50 μM, CCK8 9 d posttreatment
Method in brief: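 TB48, TB77 and GBM96 primary cells grown as 3D spheroids were exposed to test compound at 10, 30 and 50 μM. Growth was read by CCK8 9 d posttreatment. Values are mean A450 normalised to untreated control ± SEM. Groups were compared by ANOVA with Tukey's test.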

GBM96 spheroids = test: Spheroid invasion in 50% Matrigel; assay type: cell-based, human; details: GBM96, dose-dependent, area covered by invading cells
Method in brief: (§2)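 Primary-cell spheroids were embedded in 50% Matrigel and exposed to test compound. Invasion was followed over time as the area covered by invading cells, by image thresholding. Values are mean area in pixels ± SEM. Groups were compared by ANOVA with Tukey's test.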

TB48 spheroids = test: Spheroid invasion in 50% Matrigel; assay type: cell-based, human; details: TB48, 30 μM
Method in brief: as §2

hCMEC/D3 = test: Endothelial cell tube formation with GBM-conditioned media; assay type: cell-based, human; details: 6-h incubation with media of TB77 treated with 30 μM EMA401
Method in brief: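 Conditioned media came from untreated TB77 cells or TB77 treated with 10 μM AT1R antagonist and 30 μM test compound. hCMEC/D3 endothelial cells were incubated in these media for 6 h. Read-outs were total segment length (pixels) and number of meshes, as mean ± SEM. Groups were compared by ANOVA with Tukey's multiple comparisons.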

TB77 cells [4] = test: RNA sequencing, whole-transcriptome analysis; assay type: cell-based, human; details: 30 µM, 24 h; for number of differentially expressed genes vs untreated control: P < 0.01; for number of unique differentially expressed genes: not shared with the other antagonist
TB77 cells [5] = test: Muse Annexin V & Dead Cell Assay; assay type: cell-based, human; details: 10, 30, 50 μM; 24, 48, 72 h; time and dose dependent
TB77 cells [6] = test: Cell cycle, propidium iodide flow cytometry; assay type: cell-based, human; details: 10, 30, 50 μM
[7] = system: caspase-3/7 in TB77 cells; test: Caspase-Glo 3/7 Assay; assay type: cell-based, human; details: 30 μM
[8] = system: TB43, TB48, GBM59, GBM96 primary GBM cultures; test: Proliferation of primary GBM cultures with EMA401, A3E, TMZ, CCK8; assay type: cell-based, human; details: for sensitivity of GBM96: GBM96 (lacks AGTR1), A3E 10 μM
[9] = In vivo brain biodistribution, LC-MS/MS; parameters: species or system C57BL/6 mice; details: i.v., 30 min after dosing
rat AT1R = details: read-out: IC50 at rat AT1R; cited from earlier work
[10] = cited from earlier work
GBM59 = test: TMZ sensitivity of primary GBM cells, SRB; assay type: cell-based, human; details: TMZ 2-512 μM, 10% FBS, SRB after 9 days
[11] = system: 8MG, TB26, TB77 GBM cells; test: Growth of AT2R-expressing GBM cells with AngII and antagonists, low serum; assay type: cell-based, human; details: 1% FBS, 6 d; for effect of antagonist on AngII-enhanced growth: antagonist 10 μM + 10 nM AngII
Method in brief: (§3)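 Cells in 1% FBS received 10 nM AngII, AT1R or AT2R antagonists at 10 μM, each antagonist plus AngII, or both antagonists together. Established lines were read by SRB staining and primary cultures by CCK8, 6 d posttreatment. Values are mean absorbance normalised to untreated control ± SEM. Groups were compared by ANOVA with Tukey's test.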

TB82 = test: Growth of GBM cells expressing AT1R but not AT2R with AngII, low serum; assay type: cell-based, human; details: 10 nM AngII, 1% FBS, 6 d
Method in brief: as §3

AT2R = details: cited from earlier work; for Kd: read-out: KD (Dissociation constant) for AT2R
U87-GFP/luc tumors [12] = test: Subcutaneous U87-GFP/luc xenograft model of GBM; assay type: in vivo, NSG mice
Method in brief: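 2 × 10⁶ U87-GFP/luc cells were injected into the flanks of NSG mice. Once tumours were established, mice were randomised to test compound, comparators or vehicle (PBS, 5% DMSO, 5% solutol), n = 7–9 per group, and treated for 21 d. Tumour volume and final tumour weight are reported as mean ± SEM.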

U87-GFP/luc tumors [13] = test: Orthotopic; assay type: in vivo, BALB/c nude mice
Method in brief: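 2 × 10⁵ U87-GFP/luc cells were implanted into the right cerebral cortex. After 7 d, mice were randomised to test compound or vehicle (PBS, 5% DMSO, 5% solutol), n = 6 each, dosed daily i.p. for 14 d. IVIS bioluminescence was imaged twice weekly and body weight tracked. Tumour sections were scored for H&E tumour area, fluorescent integrin β3 intensity and TUNEL intensity.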

EMA401 metabolite (peak at 3.7 min, m/z 314) in brain samples [9]: a metabolite was identified
Compound: COc1ccc2c(c1OCc1ccccc1)C[C@@H](C(=O)O)N(C(=O)C(c1ccccc1)c1ccccc1)C2 [EMA401]
growth inhibition compared with PD123319 (TB77 cells [1]): significantly more potent growth inhibition than PD123319
growth inhibition of TMZ-insensitive GBM59 [2]: efficiently inhibited
sensitivity of GBM31 to growth inhibition (GBM31): insensitive
spheroid growth sensitivity [3]: sensitive
spheroid invasiveness (GBM96 spheroids): significantly reduced the invasiveness
spheroid invasiveness (TB48 spheroids): significantly reduced
total segment length of endothelial tubes (hCMEC/D3): significantly reduced
number of differentially expressed genes vs untreated control (TB77 cells [4]): 5,498 genes
down-regulation of FGF18 (TB77 cells [4]; RNA-seq): 2.7 fold
down-regulation of G6PD (TB77 cells [4]; RNA-seq): 1.26 fold
down-regulation of PDK2 (TB77 cells [4]; RNA-seq): 1.29 fold
down-regulation of PDK4 (TB77 cells [4]; RNA-seq): 1.29 fold
down-regulation of PIDD1 (TB77 cells [4]; RNA-seq): 1.3 fold
down-regulation of TKT (TB77 cells [4]; RNA-seq): 1.33 fold
up-regulation of CASP3 (TB77 cells [4]; RNA-seq): 1.43 fold
up-regulation of MAP2K3 (TB77 cells [4]; RNA-seq): 1.7 fold
up-regulation of NFKB2 (TB77 cells [4]; RNA-seq): 1.5 fold
up-regulation of RelB (TB77 cells [4]; RNA-seq): 2.4 fold
up-regulation of TNFRSF21 (TB77 cells [4]; RNA-seq): 1.5 fold
number of unique differentially expressed genes (TB77 cells [4]): 4,211 genes
early apoptotic cells (TB77 cells [5]): significant increase in early apoptotic cells
cell-cycle parameters (TB77 cells [6]): No changes in cell-cycle parameters
enhancement of caspase-3/7 activation ([7]; 24 h, luminescence, P < 0.0001): 30%
caspase-3/7 activation ([7]; 48 h): returned to baseline levels
antiproliferative potency compared with TMZ ([8]; EMA401 30 μM, TMZ 30 μM, 1% serum, CCK8 9 d): greater potency than TMZ
sensitivity of GBM96 ([8]; EMA401 30 μM): especially sensitive
IC50 (rat AT1R): 408 µM
blood-brain barrier penetration [10]: inability of EMA401 to penetrate the blood–brain barrier

Compound: Cn1nnc2c(C(N)=O)ncn2c1=O [TMZ, temozolomide]
sensitivity of GBM59 to TMZ (GBM59): insensitive

Compound: angiotensin II (DRVYIHPF; Angiotensin-2; UniProt P01019 25-32, looked up) [AngII]
cell growth with exogenous AngII ([11]; 10 nM AngII, SRB or CCK8): significantly enhanced
cell growth with exogenous AngII (TB82): minimally increased
selectivity for AT2R over AT1R (AT2R): 10 fold
Kd (AT2R): 1.6 nM

Compound: COc1ccc2c(c1OCc1ccccc1)C[C@@H](C(=O)OCC(=O)NCCCC[C@H](NC(=O)CNC(=O)[C@H](CCCNC(=N)N)NC(=O)[C@H](CO)NC(=O)CNC(=O)CNC(=O)[C@H](Cc1ccc(O)cc1)NC(=O)[C@H](Cc1ccccc1)NC(=O)[C@H](Cc1ccccc1)NC(=O)[C@@H](NC(=O)COC(=O)[C@@H]1Cc3c(ccc(OC)c3OCc3ccccc3)CN1C(=O)C(c1ccccc1)c1ccccc1)[C@@H](C)O)C(=O)N[C@@H](CCCNC(=N)N)C(=O)N[C@@H](CC(N)=O)C(=O)N[C@@H](CC(N)=O)C(=O)N[C@@H](Cc1ccccc1)C(=O)N[C@@H](CCCCNC(=O)COC(=O)[C@@H]1Cc3c(ccc(OC)c3OCc3ccccc3)CN1C(=O)C(c1ccccc1)c1ccccc1)C(=O)N[C@H](C(=O)N[C@@H](CCC(=O)O)C(=O)N[C@@H](CCC(=O)O)C(=O)N[C@@H](Cc1ccc(O)cc1)C(=O)O)[C@@H](C)O)N(C(=O)C(c1ccccc1)c1ccccc1)C2 [A3E]
antiproliferative effect compared with EMA401 ([8]; A3E 10 μM vs EMA401 30 μM, 1% serum, CCK8 9 d): equivalent inhibition to native EMA401 at a three-fold lower dose
sensitivity of GBM96 ([8]; EMA401 30 μM): especially sensitive
EMA401 metabolite (peak at 3.7 min, m/z 314) in brain samples [9]: not detected
tumor size, volume and weight vs vehicle- or EMA401-treated groups (U87-GFP/luc tumors [12]; A3E 25.88 mg/kg i.p. daily, 21 d, NSG mice): significantly smaller size
efficacy compared with TMZ (U87-GFP/luc tumors [12]; A3E 25.88 mg/kg, TMZ 30 mg/kg, i.p. daily): slightly more effective than TMZ, though this was not significant
reduction of tumor size vs vehicle control (U87-GFP/luc tumors [13]; A3E 25.88 mg/kg i.p. daily for 14 d, bioluminescent imaging (IVIS), n = 6): 40%
integrin β3 staining (angiogenesis) of tumor sections (U87-GFP/luc tumors [13]; n = 2, P = 0.17): reduction in integrin-β3 staining
apoptosis, TUNEL assay of tumor sections (U87-GFP/luc tumors [13]; n = 3, P = 0.056): apoptosis was enhanced
tumor area, H&E staining, vs saline group (U87-GFP/luc tumors [13]; n = 5, P = 0.084): consistently smaller
toxicity by body weight (U87-GFP/luc tumors [13]; subcutaneous or intracranial models, no significant weight loss over the study): no detectable toxicity

Compound: Cc1cc(Cn2cnc3c2C[C@@H](C(=O)O)N(C(=O)C(c2ccccc2)c2ccccc2)C3)ccc1N(C)C [PD123319]
proliferation in the absence of exogenous AngII ([11]; 10 μM, significant in 8MG and TB77): inhibited the proliferation
effect of antagonist on AngII-enhanced growth [11]: blocked the enhanced growth
number of differentially expressed genes vs untreated control (TB77 cells [4]): 2,195 genes
number of unique differentially expressed genes (TB77 cells [4]): 908 genes
Kd (AT2R): 71.7 nM
IC50 (rat AT1R): 210 µM

Compound: CCCCc1nc(Cl)c(CO)n1Cc1ccc(-c2ccccc2-c2nn[nH]n2)cc1 [losartan]
effect of antagonist on AngII-enhanced growth [11]: no effects were observed
